pEC50: −log10 of the molar value. Calls of active or inactive are those of the source. The calls are words filed in the database; no cut-off is given here.
Tests used:
[1] = tested on: Liver; experiment: Effect on ABCA1 gene expression in C57BL/6 mouse liver; format: functional, tissue-based
Summary of the method: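 Male C57BL/6 mice, 10 weeks old, chow-fed, gavaged daily with vehicle or compound (20–200 mpk) for 3 days. Fasted overnight before the last dose; killed 3 h later. Tissue RNA analysed by TaqMan qRT-PCR.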

[2] = molecular target: T1, Oxysterols receptor LXR-alpha (Homo sapiens) (UniProt Q13133); experiment: Displacement of [3H]T-0901317 from GAL-linked human LXRalpha expressed in THP1 cells at 20 uM by SPA relative to GW-3965; format: cell-based; details: THP-1
T1 sequence (whole entry): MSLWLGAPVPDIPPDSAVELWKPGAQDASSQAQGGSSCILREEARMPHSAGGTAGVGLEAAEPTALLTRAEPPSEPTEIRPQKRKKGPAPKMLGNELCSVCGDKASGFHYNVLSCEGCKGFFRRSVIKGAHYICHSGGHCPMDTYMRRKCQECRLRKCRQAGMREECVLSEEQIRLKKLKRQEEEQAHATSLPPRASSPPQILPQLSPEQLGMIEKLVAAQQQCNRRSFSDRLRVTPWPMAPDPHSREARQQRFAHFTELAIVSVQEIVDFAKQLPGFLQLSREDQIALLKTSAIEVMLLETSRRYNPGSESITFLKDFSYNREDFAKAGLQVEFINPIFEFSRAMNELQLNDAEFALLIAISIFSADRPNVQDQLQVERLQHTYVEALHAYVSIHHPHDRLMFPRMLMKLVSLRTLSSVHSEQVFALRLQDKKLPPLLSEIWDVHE
Summary of the method: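 Scintillation proximity displacement with His-tagged hLXRα or hLXRβ LBD (200 ng/well) and 30 nM [3H]T0901317. Beads 0.2 mg/well in phosphate buffer with EDTA, NaCl, DTT, CHAPS, 10% glycerol. 12-point curves from 20 µM; shaken 3 h at room temperature. No-competitor wells = 100% binding; nonspecific binding without protein. Efficacy = maximal displacement relative to reference dual agonist.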

[3] = molecular target: T2, Oxysterols receptor LXR-beta (Homo sapiens, UniProt P55055); experiment: Agonist activity at GAL-linked human LXRbeta expressed in THP1 cells assessed as stimulation of co-activator recruitment by FRET assay; format: functional
T2 sequence (P55055 whole entry): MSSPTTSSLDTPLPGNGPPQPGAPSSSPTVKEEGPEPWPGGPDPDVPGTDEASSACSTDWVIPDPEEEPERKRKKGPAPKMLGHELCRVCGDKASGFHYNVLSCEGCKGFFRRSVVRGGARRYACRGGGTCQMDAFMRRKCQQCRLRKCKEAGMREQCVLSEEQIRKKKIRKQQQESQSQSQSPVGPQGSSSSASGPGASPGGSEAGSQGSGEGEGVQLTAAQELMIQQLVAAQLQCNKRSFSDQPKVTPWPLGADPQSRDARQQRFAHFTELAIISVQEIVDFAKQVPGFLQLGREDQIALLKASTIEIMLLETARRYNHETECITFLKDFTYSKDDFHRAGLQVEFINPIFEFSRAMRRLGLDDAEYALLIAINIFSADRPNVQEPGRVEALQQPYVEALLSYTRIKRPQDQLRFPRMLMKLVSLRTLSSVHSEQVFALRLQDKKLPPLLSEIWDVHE
Summary of the method: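 Cell-free TR-FRET coactivator recruitment: 20 nM His-tagged hLXRα or hLXRβ, 300 nM biotinylated SRC-1 peptide, Eu-anti-His antibody, APC-streptavidin. 12-point curves from 20 µM; 1 h at 37 °C. Duplicate. %E = maximal coactivator recruitment relative to reference dual agonist in same experiment.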

[4] = tested on: THP-1; experiment: Increase in ABCA1 gene expression in THP1 cells at 1 uM relative to GW-3965; format: functional, Homo sapiens
Summary of the method: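 THP-1 cells differentiated with 40 ng/mL PMA for 1 day, then switched to RPMI with 2% lipoprotein-deficient FBS. Compound added 6 h later at 1 or 10 µM in DMSO, incubated 24 h. ABCA1 mRNA by one-step TaqMan qRT-PCR, triplicate, multiplexed with 36B4; fold induction vs DMSO, expressed relative to reference dual agonist.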

[5] = tested on: HepG2; experiment: Increase in FAS gene expression in HepG2 cells at 10 uM relative to GW-3965; format: functional, Homo sapiens
[6] = tested on: Hepatocyte; experiment: Induction on FAS gene expression in human primary hepatocytes at 1 uM; format: functional, cell-based
Summary of the method: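 Primary human hepatocytes treated with 1 µM compound; FAS mRNA measured by TaqMan-based qRT-PCR.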

[7] = molecular target: Retinoid X receptor (Homo sapiens) (UniProt P28702+P48443+P19793); experiment: Activity at RXR by cell based assay
Sequence of Retinoid X receptor (Homo sapiens) (P19793 whole entry, looked up): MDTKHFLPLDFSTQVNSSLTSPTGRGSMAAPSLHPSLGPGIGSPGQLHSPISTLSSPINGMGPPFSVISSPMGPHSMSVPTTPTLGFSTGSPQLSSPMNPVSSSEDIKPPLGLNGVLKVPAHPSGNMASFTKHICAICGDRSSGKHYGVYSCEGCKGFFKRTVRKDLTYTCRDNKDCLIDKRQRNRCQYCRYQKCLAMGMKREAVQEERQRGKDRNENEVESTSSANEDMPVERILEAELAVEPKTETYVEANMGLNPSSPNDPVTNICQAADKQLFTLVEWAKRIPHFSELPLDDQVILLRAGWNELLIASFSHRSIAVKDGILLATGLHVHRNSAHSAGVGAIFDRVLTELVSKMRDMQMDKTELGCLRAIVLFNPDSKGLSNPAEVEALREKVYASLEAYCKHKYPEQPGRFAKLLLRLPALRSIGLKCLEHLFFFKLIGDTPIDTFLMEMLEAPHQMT
Sequence of Retinoid X receptor (Homo sapiens) (P28702 whole entry, looked up): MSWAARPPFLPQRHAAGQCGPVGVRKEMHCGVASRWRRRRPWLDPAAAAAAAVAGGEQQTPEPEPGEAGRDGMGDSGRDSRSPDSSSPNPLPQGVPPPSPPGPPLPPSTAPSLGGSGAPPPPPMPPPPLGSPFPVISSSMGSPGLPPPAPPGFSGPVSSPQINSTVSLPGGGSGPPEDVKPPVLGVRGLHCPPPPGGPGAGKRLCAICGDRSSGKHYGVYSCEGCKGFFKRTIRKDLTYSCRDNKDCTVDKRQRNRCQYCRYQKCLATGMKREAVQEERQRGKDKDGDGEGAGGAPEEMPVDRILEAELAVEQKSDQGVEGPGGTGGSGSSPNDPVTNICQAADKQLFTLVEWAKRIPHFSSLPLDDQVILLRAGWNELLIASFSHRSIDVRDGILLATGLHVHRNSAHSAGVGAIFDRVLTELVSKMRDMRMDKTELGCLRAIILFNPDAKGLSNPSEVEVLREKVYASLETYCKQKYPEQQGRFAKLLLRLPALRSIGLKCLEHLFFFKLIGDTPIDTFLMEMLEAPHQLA
Sequence of Retinoid X receptor (Homo sapiens) (P48443 whole entry, looked up): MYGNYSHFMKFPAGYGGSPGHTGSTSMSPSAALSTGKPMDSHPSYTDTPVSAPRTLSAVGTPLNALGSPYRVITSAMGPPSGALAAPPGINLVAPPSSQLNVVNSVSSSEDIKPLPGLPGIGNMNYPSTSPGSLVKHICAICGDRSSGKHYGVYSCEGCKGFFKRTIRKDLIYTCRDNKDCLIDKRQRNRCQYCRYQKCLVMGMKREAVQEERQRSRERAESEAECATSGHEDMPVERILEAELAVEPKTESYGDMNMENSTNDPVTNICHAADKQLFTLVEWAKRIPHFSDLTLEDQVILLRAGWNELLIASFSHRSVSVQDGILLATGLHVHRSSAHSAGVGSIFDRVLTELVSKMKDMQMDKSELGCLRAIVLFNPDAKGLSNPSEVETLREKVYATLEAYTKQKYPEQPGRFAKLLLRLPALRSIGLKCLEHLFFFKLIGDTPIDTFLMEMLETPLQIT

[8] = molecular target: T3, Glucocorticoid receptor (Homo sapiens) (UniProt P04150); experiment: Activity at GR by cell based assay; format: functional
T3 sequence (whole entry): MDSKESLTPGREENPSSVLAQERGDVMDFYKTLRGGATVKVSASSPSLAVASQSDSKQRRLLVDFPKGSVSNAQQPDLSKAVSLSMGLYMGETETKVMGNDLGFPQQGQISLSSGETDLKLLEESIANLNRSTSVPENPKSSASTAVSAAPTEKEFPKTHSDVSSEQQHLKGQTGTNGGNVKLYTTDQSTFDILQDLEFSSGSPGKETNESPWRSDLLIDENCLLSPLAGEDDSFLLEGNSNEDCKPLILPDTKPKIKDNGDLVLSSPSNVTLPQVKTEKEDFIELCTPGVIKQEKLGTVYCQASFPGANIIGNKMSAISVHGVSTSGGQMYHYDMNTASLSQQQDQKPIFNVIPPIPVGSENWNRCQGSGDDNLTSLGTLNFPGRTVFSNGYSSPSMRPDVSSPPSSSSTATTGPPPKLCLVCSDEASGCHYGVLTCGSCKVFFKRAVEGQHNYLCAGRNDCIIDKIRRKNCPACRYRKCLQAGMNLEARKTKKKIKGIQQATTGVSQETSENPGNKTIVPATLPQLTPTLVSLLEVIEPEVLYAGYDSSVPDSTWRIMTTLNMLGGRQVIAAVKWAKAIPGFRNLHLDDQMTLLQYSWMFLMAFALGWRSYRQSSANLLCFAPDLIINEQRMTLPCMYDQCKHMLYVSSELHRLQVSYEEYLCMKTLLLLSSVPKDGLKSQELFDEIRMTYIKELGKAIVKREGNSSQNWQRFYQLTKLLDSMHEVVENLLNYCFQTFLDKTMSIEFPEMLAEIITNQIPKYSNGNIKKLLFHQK

[9] = Volume of distribution at steady state in C57BL/6 mouse at 5 mg/kg, iv; format: ADME, organism-based; set-up: dose 5 mg/kg, route intravenous; details: in vivo, read-out: Vss
Summary of the method: (§1)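 Mouse PK study, IV and PO; compound formulated at 2.5 mg/mL in PEG300/Tween 80 (4:1). IV dose 5 mpk (AUC, Cmax, clearance, Vss); oral dose 20 mpk (AUC, Cmax, bioavailability, t1/2).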

[10] = Bioavailability in C57BL/6 mouse at 20 mg/kg, po; format: ADME, organism-based; details: in vivo; summary of the method: as §1
[11] = Half life in C57BL/6 mouse at 20 mg/kg, po; format: ADME, organism-based; set-up: dose 20 mg/kg, route oral; details: in vivo; summary of the method: as §1
[12] = Stability in human liver microsomes at 1 uM after 30 mins; format: ADME, Microsome; details: read-out: Stability
Summary of the method: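 Incubated at 1 µM with human liver microsomes; percent parent remaining measured at 30 min.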

- Efficacy [2]: 52%
- pEC50 [3]: 6.60
- Activity [7]: inactive
- Activity [8]: inactive
- Vd [9]: 1.65 L/kg
- bioavailability [10]: 28%
- half-life [11]: 6.7 h
- remaining at 0.5 h, 1 µM [12]: 70%
Compound: COc1cccc(C2SC(c3ccc(Cl)cc3)=NN2C(=O)c2c(F)cc(F)cc2F)c1OC (racemic)
- Activity [1]: inactive
- Activity [4]: 34%
- Activity [5]: 33%
- Activity [6]: inactive
